This sample holds only a part of the variants without activity.
B1: tRNA (parent)
chain: GUUCCGUUGGCGUAAUGGUAACGCGUCUCCCUCCUAAGGAGAAGACUGCGGGUUCGAGUCCCGUACGGAACG

Variants of: B1
Experiment: yeast fitness relative to wild type (ratio to wild type); higher = fitter; tRNA-Arg(CCU), competitive growth, 37 C, YPD
Method in brief: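 A pool of Saccharomyces cerevisiae strains, each with a tRNA-Arg(CCU) gene variant at the native genomic locus, was competed in YPD at 37°C for 24 hours across six parallel replicates. The variants had been chemically synthesised at a 3% per-site mutation rate over 69 sites, and gene amplicons before and after competition were read by 100-nucleotide paired-end sequencing. Darwinian fitness relative to wild type rested on changes in genotype frequencies. Genotypes required ≥ 100 starting reads, and estimates < 0.5 were set to 0.5.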

First: G17C G67C
Second: U16C C24U C29A U32A C46G A57C
The yeast fitness of the first is higher: 0.723 for the first, 0.522 for the second.

C4U A15G G23C A37U C61A and G23U G52A C55A U64A cannot be ordered by yeast fitness: ≤ 0.5 for the first, ≤ 0.5 for the second.

First: C22G C34G C61G
Second: G9A C66G
The yeast fitness of the first is lower: ≤ 0.5 for the first, 0.703 for the second.

Compared with U7C C61G A65G, G6A G12A U16C is lower in yeast fitness: 0.57 for the first, 0.537 for the second.

First: G6C U8C G25A
Second: U7G U19A C34U C66U
The yeast fitness of the first is lower: 0.581 for the first, 0.588 for the second.

Compared with C4U C27G A65U, G56A A57U is higher in yeast fitness: ≤ 0.5 for the first, 0.882 for the second.

First: A20G C33U C61G G68C
Second: C29U C31U C66U
The yeast fitness of the first is lower: ≤ 0.5 for the first, 0.591 for the second.

First: C11U C30A G51A G67A
Second: U2C G6A C31U C49U
The yeast fitness of the first is lower: ≤ 0.5 for the first, 0.641 for the second.

Compared with G41A C60G U64C A65G, C5U C34U is higher in yeast fitness: ≤ 0.5 for the first, 0.746 for the second.

Going from A36U G48A to U8A A21C C29A G39A U54G G58C, the yeast fitness falls from 0.657 to ≤ 0.5.

Going from C5A G23C U32G A69U to C61A C66G, the yeast fitness rises from ≤ 0.5 to 0.572.

First: C29A A36U
Second: U13A G25C
The yeast fitness of the first is lower: ≤ 0.5 for the first, 1.04 for the second.

First: A42C C60U G68A
Second: G18U A45U U59C
The yeast fitness of the first is lower: ≤ 0.5 for the first, 0.542 for the second.

First: A15G U28C A37C A70U
Second: C24U G68C
The yeast fitness of the first is lower: ≤ 0.5 for the first, 0.823 for the second.

Going from U3C G17A U54C to U3C G12A G25A, the yeast fitness rises from ≤ 0.5 to 0.992.

Compared with A20U C55U A57C, U32C U54C is higher in yeast fitness: ≤ 0.5 for the first, 0.687 for the second.

U28G G41C C55G A70U and C4G U7A U19C A20C C24U U53C cannot be ordered by yeast fitness: ≤ 0.5 for the first, ≤ 0.5 for the second.

C22G C49G U64G A65G A70U and C30U C31G G39C C55A C62U A70U cannot be ordered by yeast fitness: ≤ 0.5 for the first, ≤ 0.5 for the second.

G23C U32A C66U and G38C C49U U54A A65C cannot be ordered by yeast fitness: ≤ 0.5 for the first, ≤ 0.5 for the second.

C30G G39C C55A and G23A C31U C33G A65G cannot be ordered by yeast fitness: ≤ 0.5 for the first, ≤ 0.5 for the second.

Going from A21U C22U U32A G52C to A15C G67A, the yeast fitness rises from ≤ 0.5 to 0.698.

First: C5A U16G A21C C24U C30A
Second: C5U C31U G41A U64C
The yeast fitness of the first is higher: 0.618 for the first, ≤ 0.5 for the second.

Going from U2G U19A A21G C31U A65U G67C to A15G G25A U32G A40G C60G, the yeast fitness rises from ≤ 0.5 to 0.501.

Compared with G9C C30U C31G, U7C C55A is lower in yeast fitness: 0.632 for the first, 0.567 for the second.

U16A C55U U59A A65C and G12A C29U U35A G44C C61A cannot be ordered by yeast fitness: ≤ 0.5 for the first, ≤ 0.5 for the second.

Compared with A40G A43U, C5U A21U C31U G52A A69G is lower in yeast fitness: 0.995 for the first, ≤ 0.5 for the second.

Compared with C5G A21U G23A C29A A37U A57G C61U, U8G U35G A70C is lower in yeast fitness: 0.541 for the first, 0.536 for the second.

A36C G50C U53C and A14U U54C C62U cannot be ordered by yeast fitness: ≤ 0.5 for the first, ≤ 0.5 for the second.

Compared with A14G G39C G51A, A14G C30U C46A is higher in yeast fitness: ≤ 0.5 for the first, 0.763 for the second.

Compared with A15C C49G, C4G C31G U32G is lower in yeast fitness: 0.652 for the first, ≤ 0.5 for the second.

Going from G12A G41A G51C to C22G C24U G44A, the yeast fitness rises from ≤ 0.5 to 0.555.

Compared with G9C G12C A14G A20C, G12A A43G G48C is higher in yeast fitness: ≤ 0.5 for the first, 0.568 for the second.

Going from C31U C49U A69U to G23A A37U C49G C55G, the yeast fitness falls from 0.889 to 0.556.

First: U3G U16C C29G
Second: G6A U8C
The yeast fitness of the first is lower: ≤ 0.5 for the first, 0.792 for the second.

Compared with C5U C11U U35G A43U C46G U53C A69C, G9C C24U U26G is lower in yeast fitness: 0.549 for the first, 0.51 for the second.

Going from C5G A45U C62U to A42G, the yeast fitness rises from 0.725 to 0.934.

First: U2G C24G G52C C66U
Second: C4G A21C A43U
The yeast fitness of the first is higher: 0.807 for the first, ≤ 0.5 for the second.

Compared with C24A A42G C49U U59G C62A A69G, G17C U32C A42U is higher in yeast fitness: ≤ 0.5 for the first, 0.559 for the second.

Going from G9A G10A C31G G52A C61G to U3C, the yeast fitness rises from ≤ 0.5 to 0.996.

First: C22U C34U C62U A70C
Second: U2C G39A G44A
The yeast fitness of the first is lower: ≤ 0.5 for the first, 0.66 for the second.

Going from C24G A36G U64C A65U to A21C U59C, the yeast fitness rises from ≤ 0.5 to 0.777.

Going from U7G C11U G58A to C5U G39U, the yeast fitness rises from 0.589 to 0.823.

Compared with U28C G41C, U3A C30A is higher in yeast fitness: 0.712 for the first, 0.834 for the second.

Compared with G38A U47A C55G C61U, A15C A36G G56A C61U is lower in yeast fitness: 0.718 for the first, ≤ 0.5 for the second.

Compared with G17A A43G A45G C62G, U2C A42G is higher in yeast fitness: ≤ 0.5 for the first, 0.821 for the second.

First: U3C C27G C30U G67A
Second: U2C C31A A70U
The yeast fitness of the first is lower: 0.554 for the first, 0.76 for the second.

Compared with C22G C31A C49G G63C A69U, G6A C11A C66U is lower in yeast fitness: 0.603 for the first, 0.592 for the second.

Compared with A14C A40U, A14C U28C is higher in yeast fitness: 0.587 for the first, 0.606 for the second.

Going from C4U C33A A42G to A21C C61G, the yeast fitness rises from ≤ 0.5 to 0.585.

Compared with G23C A65U, A14U G17A A45U G58C is lower in yeast fitness: 0.585 for the first, ≤ 0.5 for the second.

C29G G41C A65U and G9C G17A C27U U54A cannot be ordered by yeast fitness: ≤ 0.5 for the first, ≤ 0.5 for the second.

Compared with A43C A45G, U47C A57U is lower in yeast fitness: 1.02 for the first, 0.623 for the second.

Going from C33A C49U G52A A70C to G6A G9U, the yeast fitness rises from ≤ 0.5 to 0.774.

Compared with C11U U16C U26C A45C C46U, U3C U59C is higher in yeast fitness: ≤ 0.5 for the first, 0.961 for the second.

Going from U59C C62U to C46A G48C U59G, the yeast fitness falls from 0.814 to 0.534.

A15G G17C C33A C46A G52A G63C and C11G A36C G56A A70U cannot be ordered by yeast fitness: ≤ 0.5 for the first, ≤ 0.5 for the second.

Compared with C27A G50A A69U, C4G G17A C61U is lower in yeast fitness: 0.566 for the first, 0.56 for the second.

C5U C22G C29A C61A and C11G A14G A15U G23C G68C cannot be ordered by yeast fitness: ≤ 0.5 for the first, ≤ 0.5 for the second.

C24G U28G C46G G67U and A14U C29U A37U C46U U59G cannot be ordered by yeast fitness: ≤ 0.5 for the first, ≤ 0.5 for the second.

A14G C34G A45U and G23U C60U A65G cannot be ordered by yeast fitness: ≤ 0.5 for the first, ≤ 0.5 for the second.

First: C34G C60U C61U
Second: C5A C55G
The yeast fitness of the first is lower: 0.545 for the first, 0.618 for the second.

Compared with A15G A37G, C5G U13C C24U is lower in yeast fitness: 0.795 for the first, ≤ 0.5 for the second.

Compared with U64C A69U, A36G C61U U64C C66U is lower in yeast fitness: 1.07 for the first, ≤ 0.5 for the second.

Going from C5A C24U C62U to G9A A21C C27A A37G A45C, the yeast fitness falls from 0.624 to ≤ 0.5.

C24U U28C A40C A69C and U8A G18C C27U U32C C66G A70U cannot be ordered by yeast fitness: ≤ 0.5 for the first, ≤ 0.5 for the second.

Going from A43G A70U to C29G C34U A42G, the yeast fitness falls from 1.01 to ≤ 0.5.

First: C34A U53A
Second: U32G G68C
The yeast fitness of the first is lower: 0.541 for the first, 0.703 for the second.

Going from A14U C29U U32G A57U to U47C G50C, the yeast fitness rises from ≤ 0.5 to 0.633.

First: C4U G25C G68A
Second: U8G A21U C62U
The yeast fitness of the first is higher: 0.976 for the first, ≤ 0.5 for the second.

U7C C11U G39C A45U G67A and C4G C5G A14G A43G cannot be ordered by yeast fitness: ≤ 0.5 for the first, ≤ 0.5 for the second.

C30U G44A G48C A70G and C22G C24A G44C G51A G58C U59A cannot be ordered by yeast fitness: ≤ 0.5 for the first, ≤ 0.5 for the second.

Going from C24A G56C C61G to A20C C34U, the yeast fitness rises from ≤ 0.5 to 0.65.

Compared with G6C A45C G56A, C22A G51C C66U is lower in yeast fitness: 0.568 for the first, ≤ 0.5 for the second.

Compared with A37C G48C, C31G C34G C66A is lower in yeast fitness: 0.751 for the first, 0.568 for the second.

G12C A20C C31G C66A and C5G U8C A15G G18C C62U cannot be ordered by yeast fitness: ≤ 0.5 for the first, ≤ 0.5 for the second.

Going from C4U U35G A65G to C27A A42C G68C, the yeast fitness falls from 0.607 to ≤ 0.5.

First: U2A U3C G18C C29G U54A
Second: C22A C24U
The yeast fitness of the first is lower: ≤ 0.5 for the first, 0.74 for the second.

Going from A21U C24U U26A A43U to C29G G51A A69U, the yeast fitness falls from 0.668 to ≤ 0.5.

U3A U19A C33U G52C A65G and U13A C62G C66A cannot be ordered by yeast fitness: ≤ 0.5 for the first, ≤ 0.5 for the second.

Going from U28C A43C G67C to U8C U26C A37U A57G, the yeast fitness falls from 0.528 to ≤ 0.5.

G12A A21C C31U and G12A C22A C24A A65U cannot be ordered by yeast fitness: ≤ 0.5 for the first, ≤ 0.5 for the second.

Compared with A21C C31A C33G A45G G48A, C11U U53C is higher in yeast fitness: 0.579 for the first, 0.652 for the second.

First: U16A C34U
Second: G25A A37U U54A
The yeast fitness of the first is higher: 0.663 for the first, ≤ 0.5 for the second.

For U35C G41C A65C, the yeast fitness was ≤ 0.5.

From the RNAGym collection of RNA variant scans (doi:10.1126/science.aae0568)
